In the RNAGym collection of RNA variant scans (doi:10.1126/science.aae0568):
This sample holds only a part of the variants without activity.

B1: tRNA (parent)
chain: GUUCCGUUGGCGUAAUGGUAACGCGUCUCCCUCCUAAGGAGAAGACUGCGGGUUCGAGUCCCGUACGGAACG

Variants of: B1
Assay: yeast fitness relative to wild type (ratio to wild type); higher = fitter; tRNA-Arg(CCU), competitive growth, 37 C, YPD
In short: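 Variants of the tRNA-Arg(CCU) gene, chemically synthesised with a 3% per-site mutation rate at 69 sites, were placed at the native genomic locus in Saccharomyces cerevisiae. The pooled strains were competed in YPD at 37°C for 24 hours in six parallel replicates. Gene amplicons from the start population and from each end population were read by 100-nucleotide paired-end sequencing. Darwinian fitness relative to wild type came from changes in genotype frequencies; genotypes needed ≥ 100 starting reads, and estimates < 0.5 were set to 0.5.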

Row | Variant | yeast fitness
1 | C5U A21C G23A C49A G52A G56C A57C | 0.508
2 | C5U A36U A45U | ≤ 0.5
3 | C5U C11U A36U C60A | ≤ 0.5
4 | C5U A14G C24U U32G A43G C66U | ≤ 0.5
5 | C5U A20G C61U | 0.711
6 | C5U A15U A21G C49U | ≤ 0.5
7 | C5U A40U A57U | ≤ 0.5
8 | C5U A21U C30G A42G U59C C66G G68A | ≤ 0.5
9 | C5U C11A U54C G63A | ≤ 0.5
10 | C5U A36G G52C | ≤ 0.5
11 | C5U C11U A14C C61A | ≤ 0.5
12 | C5U C11G C33A G67A | ≤ 0.5
13 | C5U A37G U47G A69G | ≤ 0.5
14 | C5U A21U C33U G50A U59C | ≤ 0.5
15 | C5U C11G U13G G23C C34U U59C C66U | ≤ 0.5
16 | C5U A36G A65G A70C | ≤ 0.5
17 | C5U C11G C24U A42C A65C | 0.605
18 | C5U A14U C30U G39C C60A | ≤ 0.5
19 | C5U A43U G48A C61G A70C | ≤ 0.5
20 | C5G U35C A69C | 0.551
21 | C5U A37U | 0.732

Row | Variant | yeast fitness
22 | C5U A37C | 0.764
23 | C5U A15U C29U C31U C34U U64C | ≤ 0.5
24 | C5U A21U C30G C33U C66A | ≤ 0.5
25 | C5U A15G A20C U26C G41C G67C | 0.593
26 | C5U A36C U54A | ≤ 0.5
27 | C5U A21U C30G A70U | 0.651
28 | C5U A21G C27U A69U | ≤ 0.5
29 | C5U A45U G68C | 0.531
30 | C5U A15G A20U A42G G63A | ≤ 0.5
31 | C5U A15U C29U C31U C34U C66A | ≤ 0.5
32 | C5U A15U C27G | ≤ 0.5
33 | C5U A20G | 0.904
34 | C5U A20C | 1.1
35 | C5U A20U A36U | ≤ 0.5
36 | C5U A20U A36G A65U | ≤ 0.5
37 | C5U A15U G17A G44C | ≤ 0.5
38 | C5U A65G | 0.94
39 | C5G U32A C62G | ≤ 0.5
40 | C5G U32A C62U | 0.532
41 | C5U A20U U26A G52A | ≤ 0.5
42 | C5U A15G C22G G41A A45U U47A C62U | ≤ 0.5

Row | Variant | yeast fitness
43 | C5U | 0.987
44 | C5U A37C A70C | 0.631
45 | C5U A37C A40C G51A C55A G58A | 0.529
46 | C5U C11U A45U A70C | 0.725
47 | C5U A40C A42G G68A | ≤ 0.5
48 | C5U A40C G48A | 0.592
49 | C5U A36U G67A | ≤ 0.5
50 | C5U C11U A21U | 0.696
51 | C5U A14G A43G | 0.553
52 | C5U A14C G52C A65U | ≤ 0.5
53 | C5U A15C C29U G58C | ≤ 0.5
54 | C5U A15G A20U | 0.662
55 | C5G U35C G50C G56A A70U | ≤ 0.5
56 | C5U A40U G44A C61A | ≤ 0.5
57 | C5U A15U | 0.671
58 | C5U A37U C49A G56C | ≤ 0.5
59 | C5U A20U C49A | ≤ 0.5
60 | C5U C11G U19G C24G C30U C61U | ≤ 0.5
61 | C5U A14U U19C G48A C66U | ≤ 0.5
62 | C5U A15G G17C C66U | ≤ 0.5
63 | C5G U47G | 0.611

Row | Variant | yeast fitness
64 | C5G U47C | 0.745
65 | C5U A14C A42G A65C | ≤ 0.5
66 | C5U A14G A36G G68C | ≤ 0.5
67 | C5U A40C U47C A65U | ≤ 0.5
68 | C5U A21G U28C A36G A69G | 0.599
69 | C5G U28G G38C C62G C66U | ≤ 0.5
70 | C5U A14C U35C | ≤ 0.5
71 | C5U A37G A43C C62U | 0.541
72 | C5G U28G G38C C62G | ≤ 0.5
73 | C5U A37G A45C C61G A70U | ≤ 0.5
74 | C5U A20U A40C | ≤ 0.5
75 | C5G U35C G48C | 0.571
76 | C5G U26G A36C C66A | ≤ 0.5
77 | C5U C11U A40U G48A C49U | 0.709
78 | C5U A21G | 0.981
79 | C5G U47C U59A | ≤ 0.5
80 | C5U A14U C31G U59A C61U | ≤ 0.5
81 | C5U C11G C29G | 0.733
82 | C5U A21U U32A A40U C60G | 0.694
83 | C5U A15U G23C A45U C62A | ≤ 0.5
